ChEMBL document CHEMBL3407460, “Synthesis of novel thiazole-based 8,9-dihydro-7H-pyrimido[4,5-b][1,4]diazepines as potential antitumor and antifungal agents” (2015)
In brackets after ≈: the same amount, converted by molar mass. Values belong to the compound of their own block, whether it stands above or below them.

Key:
Type in all cases: functional
Candida albicans [1] = assay: Antifungal activity against Candida albicans ATCC 10231 assessed as growth inhibition at 125 ug/ml after 48 hrs by broth microdilution method; settings: ATCC 10231, 48 h
Outline: (§1)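 CLSI M27-A3 broth microdilution in RPMI-1640. Compound stocks were made in DMSO (final at most 1%) and tested at final levels of 250 to 0.98. Inoculum was 1–5 × 10^3 CFU/mL, incubated 48 h at 30 °C in a moist, dark chamber. Growth and sterility control wells were included.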

Candida albicans [2] = assay: Antifungal activity against Candida albicans ATCC 10231 assessed as growth inhibition at 250 ug/ml after 48 hrs by broth microdilution method; settings: ATCC 10231, 48 h; outline: as §1
Candida albicans [3] = assay: Antifungal activity against Candida albicans ATCC 10231 assessed as growth inhibition at 7.81 ug/ml after 48 hrs by broth microdilution method; settings: ATCC 10231, 48 h; outline: as §1
Candida albicans [4] = assay: Antifungal activity against Candida albicans ATCC 10231 assessed as growth inhibition at 3.9 ug/ml after 48 hrs by broth microdilution method; settings: ATCC 10231, 48 h; outline: as §1
Cryptococcus neoformans [5] = assay: Antifungal activity against Cryptococcus neoformans ATCC 32264 assessed as growth inhibition at 250 ug/ml after 48 hrs by broth microdilution method; settings: ATCC 32264, 48 h; outline: as §1
Cryptococcus neoformans [6] = assay: Antifungal activity against Cryptococcus neoformans ATCC 32264 assessed as growth inhibition at 7.81 ug/ml after 48 hrs by broth microdilution method; settings: ATCC 32264, 48 h; outline: as §1
Cryptococcus neoformans [7] = assay: Antifungal activity against Cryptococcus neoformans ATCC 32264 assessed as growth inhibition at 31.25 ug/ml after 48 hrs by broth microdilution method; settings: ATCC 32264, 48 h; outline: as §1
Candida albicans [8] = assay: Antifungal activity against Candida albicans ATCC 10231 assessed as growth inhibition at 15.62 ug/ml after 48 hrs by broth microdilution method; settings: ATCC 10231, 48 h; outline: as §1
Candida albicans [9] = assay: Antifungal activity against Candida albicans ATCC 10231 assessed as growth inhibition at 62.5 ug/ml after 48 hrs by broth microdilution method; settings: ATCC 10231, 48 h; outline: as §1
Cryptococcus neoformans [10] = assay: Antifungal activity against Cryptococcus neoformans ATCC 32264 assessed as growth inhibition at 62.5 ug/ml after 48 hrs by broth microdilution method; settings: ATCC 32264, 48 h; outline: as §1
Cryptococcus neoformans [11] = assay: Antifungal activity against Cryptococcus neoformans ATCC 32264 assessed as growth inhibition at 3.9 ug/ml after 48 hrs by broth microdilution method; settings: ATCC 32264, 48 h; outline: as §1
Cryptococcus neoformans [12] = assay: Antifungal activity against Cryptococcus neoformans ATCC 32264 assessed as growth inhibition at 125 ug/ml after 48 hrs by broth microdilution method; settings: ATCC 32264, 48 h; outline: as §1
Cryptococcus neoformans [13] = assay: Antifungal activity against Cryptococcus neoformans ATCC 32264 assessed as growth inhibition at 15.62 ug/ml after 48 hrs by broth microdilution method; settings: ATCC 32264, 48 h; outline: as §1
Candida albicans [14] = assay: Antifungal activity against Candida albicans ATCC 10231 assessed as growth inhibition at 31.25 ug/ml after 48 hrs by broth microdilution method; settings: ATCC 10231, 48 h; outline: as §1
Cryptococcus neoformans [15] = assay: Antifungal activity against Cryptococcus neoformans ATCC 32264 after 48 hrs by broth microdilution method; settings: ATCC 32264, 48 h
Cryptococcus neoformans [16] = assay: Antifungal activity against Cryptococcus neoformans IM 961951 clinical isolate after 48 hrs by broth microdilution method; settings: IM 961951, 48 h
Outline: (§2)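 Clinical isolates from the Malbrán Institute were grown on Sabouraud-chloramphenicol agar for 48 h at 30 °C, kept on Sabouraud-dextrose agar and subcultured every 15 days. M27-A3 RPMI-1640 microdilution used 1–5 × 10^3 CFU/mL, 48 h at 30 °C, OD405 read, triplicate. Endpoints MIC100, MIC80 and MIC50 were taken from % inhibition dose-response curves.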

Cryptococcus neoformans [17] = assay: Antifungal activity against Cryptococcus neoformans IM 983036 clinical isolate after 48 hrs by broth microdilution method; settings: IM 983036, 48 h; outline: as §2
Cryptococcus neoformans [18] = assay: Antifungal activity against Cryptococcus neoformans IM 983040 clinical isolate after 48 hrs by broth microdilution method; settings: IM 983040, 48 h; outline: as §2
Cryptococcus neoformans [19] = assay: Antifungal activity against Cryptococcus neoformans IM 042074 clinical isolate after 48 hrs by broth microdilution method; settings: IM 042074, 48 h; outline: as §2
Cryptococcus neoformans [20] = assay: Antifungal activity against Cryptococcus neoformans IM 031631 clinical isolate after 48 hrs by broth microdilution method; settings: IM 031631, 48 h; outline: as §2
Cryptococcus neoformans [21] = assay: Antifungal activity against Cryptococcus neoformans IM 031706 clinical isolate after 48 hrs by broth microdilution method; settings: IM 031706, 48 h
Outline: (§3)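 Clinical isolates from the Malbrán Institute were grown on Sabouraud-chloramphenicol agar for 48 h at 30 °C, kept on Sabouraud-dextrose agar and subcultured every 15 days. Endpoints MIC100, MIC80 and MIC50 were taken from % inhibition dose-response curves.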

Cryptococcus neoformans [22] = assay: Antifungal activity against Cryptococcus neoformans IM 00319 clinical isolate after 48 hrs by broth microdilution method; settings: IM 00319, 48 h; outline: as §3
Cryptococcus neoformans [23] = assay: Antifungal activity against Cryptococcus neoformans IM 972724 clinical isolate after 48 hrs by broth microdilution method; settings: IM 972724, 48 h; outline: as §2
Cryptococcus neoformans [24] = assay: Antifungal activity against Cryptococcus neoformans IM 972751 clinical isolate after 48 hrs by broth microdilution method; settings: IM 972751, 48 h; outline: as §2
Cryptococcus neoformans [25] = assay: Antifungal activity against Cryptococcus neoformans IM 052470 clinical isolate after 48 hrs by broth microdilution method; settings: IM 052470, 48 h; outline: as §3

SMILES: Nc1nc(N)c2c(n1)NC(c1sc(Cl)nc1Cl)CC(c1ccc3c(c1)OCO3)=N2 (configuration not stated)
inhibition at 125 µg/mL (Candida albicans [1]): 48.1% | inhibition at 250 µg/mL (Candida albicans [2]): 56.8% | inhibition at 7.81 µg/mL (Candida albicans [3]): 0% | inhibition at 3.9 µg/mL (Candida albicans [4]): 0% | inhibition at 250 µg/mL (Cryptococcus neoformans [5]): 58.5% | inhibition at 7.81 µg/mL (Cryptococcus neoformans [6]): 3.92% | inhibition at 31.25 µg/mL (Cryptococcus neoformans [7]): 7.07% | inhibition at 15.62 µg/mL (Candida albicans [8]): 0% | inhibition at 62.5 µg/mL (Candida albicans [9]): 41.6% | inhibition at 62.5 µg/mL (Cryptococcus neoformans [10]): 19.5% | inhibition at 3.9 µg/mL (Cryptococcus neoformans [11]): 0% | inhibition at 125 µg/mL (Cryptococcus neoformans [12]): 36.9% | inhibition at 15.62 µg/mL (Cryptococcus neoformans [13]): 5.35% | inhibition at 31.25 µg/mL (Candida albicans [14]): 24.3%

MIC50 (Cryptococcus neoformans [15]): 15.6 µg/mL (≈ 38.4 µM) | MIC80 (Cryptococcus neoformans [15]): 31.2 µg/mL (≈ 76.8 µM) | MIC (Cryptococcus neoformans [15]; read-out: MIC100): 31.2 µg/mL (≈ 76.8 µM) | MIC50 (Cryptococcus neoformans [16]): 15.6 µg/mL (≈ 38.4 µM) | MIC80 (Cryptococcus neoformans [16]): 31.2 µg/mL (≈ 76.8 µM) | MIC (Cryptococcus neoformans [16]; read-out: MIC100): 31.2 µg/mL (≈ 76.8 µM) | MIC50 (Cryptococcus neoformans [17]): 15.6 µg/mL (≈ 38.4 µM) | MIC80 (Cryptococcus neoformans [17]): 31.2 µg/mL (≈ 76.8 µM) | MIC (Cryptococcus neoformans [17]; read-out: MIC100): 31.2 µg/mL (≈ 76.8 µM) | MIC50 (Cryptococcus neoformans [18]): 7.8 µg/mL (≈ 19.2 µM) | MIC80 (Cryptococcus neoformans [18]): 31.2 µg/mL (≈ 76.8 µM) | MIC (Cryptococcus neoformans [18]; read-out: MIC100): 31.2 µg/mL (≈ 76.8 µM) | MIC50 (Cryptococcus neoformans [19]): 15.6 µg/mL (≈ 38.4 µM) | MIC80 (Cryptococcus neoformans [19]): 31.2 µg/mL (≈ 76.8 µM) | MIC (Cryptococcus neoformans [19]; read-out: MIC100): 31.2 µg/mL (≈ 76.8 µM) | MIC50 (Cryptococcus neoformans [20]): 31.2 µg/mL (≈ 76.8 µM) | MIC80 (Cryptococcus neoformans [20]): 31.2 µg/mL (≈ 76.8 µM) | MIC (Cryptococcus neoformans [20]; read-out: MIC100): 62.5 µg/mL (≈ 154 µM) | MIC50 (Cryptococcus neoformans [21]): 31.2 µg/mL (≈ 76.8 µM) | MIC80 (Cryptococcus neoformans [21]): 31.2 µg/mL (≈ 76.8 µM) | MIC (Cryptococcus neoformans [21]; read-out: MIC100): 62.5 µg/mL (≈ 154 µM) | MIC50 (Cryptococcus neoformans [22]): 31.2 µg/mL (≈ 76.8 µM) | MIC80 (Cryptococcus neoformans [22]): 31.2 µg/mL (≈ 76.8 µM) | MIC (Cryptococcus neoformans [22]; read-out: MIC100): 62.5 µg/mL (≈ 154 µM) | MIC50 (Cryptococcus neoformans [23]): 15.6 µg/mL (≈ 38.4 µM) | MIC80 (Cryptococcus neoformans [23]): 31.2 µg/mL (≈ 76.8 µM) | MIC (Cryptococcus neoformans [23]; read-out: MIC100): 31.2 µg/mL (≈ 76.8 µM) | MIC50 (Cryptococcus neoformans [24]): 31.2 µg/mL (≈ 76.8 µM) | MIC80 (Cryptococcus neoformans [24]): 31.2 µg/mL (≈ 76.8 µM) | MIC (Cryptococcus neoformans [24]; read-out: MIC100): 62.5 µg/mL (≈ 154 µM) | MIC50 (Cryptococcus neoformans [25]): 7.8 µg/mL (≈ 19.2 µM) | MIC80 (Cryptococcus neoformans [25]): 31.2 µg/mL (≈ 76.8 µM) | MIC (Cryptococcus neoformans [25]; read-out: MIC100): 62.5 µg/mL (≈ 154 µM)
SMILES: Nc1nc(N)c2c(n1)NC(c1sc(Cl)nc1Cl)CC(c1ccccc1)=N2 (configuration not stated)
inhibition at 125 µg/mL (Candida albicans [1]): 100% | inhibition at 250 µg/mL (Candida albicans [2]): 100% | MFC (Cryptococcus neoformans [15]): 31.2 µg/mL (≈ 76.8 µM) | inhibition at 7.81 µg/mL (Candida albicans [3]): 21.5% | MFC (Cryptococcus neoformans [16]): 31.2 µg/mL (≈ 76.8 µM) | MFC (Cryptococcus neoformans [17]): 31.2 µg/mL (≈ 76.8 µM) | MFC (Cryptococcus neoformans [18]): 62.5 µg/mL (≈ 154 µM) | MFC (Cryptococcus neoformans [19]): 62.5 µg/mL (≈ 154 µM) | inhibition at 3.9 µg/mL (Candida albicans [4]): 4.92% | inhibition at 250 µg/mL (Cryptococcus neoformans [5]): 100% | inhibition at 7.81 µg/mL (Cryptococcus neoformans [6]): 0% | inhibition at 31.25 µg/mL (Cryptococcus neoformans [7]): 7% | inhibition at 15.62 µg/mL (Candida albicans [8]): 62% | MFC (Cryptococcus neoformans [20]): 62.5 µg/mL (≈ 154 µM) | MFC (Cryptococcus neoformans [21]): 62.5 µg/mL (≈ 154 µM) | MFC (Cryptococcus neoformans [22]): 62.5 µg/mL (≈ 154 µM) | inhibition at 62.5 µg/mL (Candida albicans [9]): 100% | inhibition at 62.5 µg/mL (Cryptococcus neoformans [10]): 21.8% | MFC (Cryptococcus neoformans [23]): 31.2 µg/mL (≈ 76.8 µM) | inhibition at 3.9 µg/mL (Cryptococcus neoformans [11]): 0% | inhibition at 125 µg/mL (Cryptococcus neoformans [12]): 74.3% | MFC (Cryptococcus neoformans [24]): 62.5 µg/mL (≈ 154 µM) | inhibition at 15.62 µg/mL (Cryptococcus neoformans [13]): 2.53% | inhibition at 31.25 µg/mL (Candida albicans [14]): 100% | MFC (Cryptococcus neoformans [25]): 62.5 µg/mL (≈ 154 µM)
